Results taken from PubChem BioAssay AID493046 (Johns Hopkins Ion Channel Center, 2011).

Each compound was assayed against Potassium voltage-gated channel subfamily KQT member 5 (Homo sapiens) (UniProt Q9NR82) (assay: KCNQ5 channel potentiation by KCNQ2 openers, dose response, selectivity assay for KCNQ2 activator project, cell-based, thallium flux (AID 493046)). Settings: CHO-K1 transfected KCNQ5, FluxOR thallium flux fluorescence; series mostly up to 30 µM; potentiation: at the top concentration;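 active = KCNQ5 potassium channel activity raised or lowered at any tested dose, with a dose response curve obtained; inactive = no effect at any dose, or no curve obtained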.
Method in brief: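 Reagent: potassium sulfate plus thallium sulfate depolarizing stimulus; material: KCNQ5-transfected CHO-K1 cells; benchmarks: vehicle controls as normalization reference; incubation: transfection 24 h before, dye 90 min, compound 20 min, room temperature; signal: FluxOR thallium flux fluorescence, kinetic read; measure: fluorescence ratio as percent change versus vehicle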

Potassium voltage-gated channel subfamily KQT member 5 (Homo sapiens), sequence (Q9NR82 whole entry, looked up): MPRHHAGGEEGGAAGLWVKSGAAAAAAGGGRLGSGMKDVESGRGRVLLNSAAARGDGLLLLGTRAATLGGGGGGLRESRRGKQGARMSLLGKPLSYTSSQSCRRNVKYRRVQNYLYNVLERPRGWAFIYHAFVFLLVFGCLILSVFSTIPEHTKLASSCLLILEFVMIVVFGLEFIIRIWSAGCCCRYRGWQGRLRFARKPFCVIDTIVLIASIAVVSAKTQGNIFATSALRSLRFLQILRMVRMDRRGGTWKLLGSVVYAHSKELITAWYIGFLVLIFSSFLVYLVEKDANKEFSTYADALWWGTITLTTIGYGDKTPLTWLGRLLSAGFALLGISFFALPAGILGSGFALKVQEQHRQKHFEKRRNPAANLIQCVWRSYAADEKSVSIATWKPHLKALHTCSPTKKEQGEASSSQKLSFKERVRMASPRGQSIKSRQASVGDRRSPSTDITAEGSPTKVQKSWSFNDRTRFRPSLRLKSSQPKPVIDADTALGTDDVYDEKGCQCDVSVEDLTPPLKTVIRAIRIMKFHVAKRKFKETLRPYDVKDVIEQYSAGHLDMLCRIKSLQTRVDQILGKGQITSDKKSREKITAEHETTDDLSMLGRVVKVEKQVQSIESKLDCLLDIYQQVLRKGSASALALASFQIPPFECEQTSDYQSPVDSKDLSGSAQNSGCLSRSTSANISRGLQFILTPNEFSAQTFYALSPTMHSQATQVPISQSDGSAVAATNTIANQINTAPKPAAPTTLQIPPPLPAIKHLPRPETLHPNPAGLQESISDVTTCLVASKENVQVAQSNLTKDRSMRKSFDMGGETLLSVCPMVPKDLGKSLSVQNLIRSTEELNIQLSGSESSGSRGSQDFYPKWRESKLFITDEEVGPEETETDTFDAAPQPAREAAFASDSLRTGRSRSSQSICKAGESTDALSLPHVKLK

potentiation, inactive:
Cc1cc(C)c(NC(=O)C2CC3CCC2C3)c(C)c1 (stereo not given) -12.5
CCCCC(=O)Nc1c(C)cc(C)cc1Cl -9.95
Cc1cccc(C)c1NC(=O)C1CC2CCC1C2 (stereo not given) -7.45
Cc1ccc(C)c(NC(=O)C2CC3CCC2C3)c1 (stereo not given) 2.92
Cc1cc(C)c(NC(=O)CC(C)(C)C)c(Cl)c1 -7.36
